Measured values taken from ChEMBL document CHEMBL4270651, “Synthesis and evaluation of new designed multiple ligands directed towards both peroxisome proliferator-activated receptor-γ and angiotensin II type 1 receptor” (Eur J Med Chem, 2018).
Active and inactive are the calls of the source. The rule behind the calls is not given here.

Experiments:
[1] = molecular target: T1, Peroxisome proliferator-activated receptor gamma (Homo sapiens) (UniProt P37231); test: Transactivation of human PPARgamma expressed in human MCF7 cells harboring pPPRE3-tk-luc reporter at 10 uM after 24 hrs by luciferase reporter gene assay relative to control; type: cell-based
T1 sequence (whole entry): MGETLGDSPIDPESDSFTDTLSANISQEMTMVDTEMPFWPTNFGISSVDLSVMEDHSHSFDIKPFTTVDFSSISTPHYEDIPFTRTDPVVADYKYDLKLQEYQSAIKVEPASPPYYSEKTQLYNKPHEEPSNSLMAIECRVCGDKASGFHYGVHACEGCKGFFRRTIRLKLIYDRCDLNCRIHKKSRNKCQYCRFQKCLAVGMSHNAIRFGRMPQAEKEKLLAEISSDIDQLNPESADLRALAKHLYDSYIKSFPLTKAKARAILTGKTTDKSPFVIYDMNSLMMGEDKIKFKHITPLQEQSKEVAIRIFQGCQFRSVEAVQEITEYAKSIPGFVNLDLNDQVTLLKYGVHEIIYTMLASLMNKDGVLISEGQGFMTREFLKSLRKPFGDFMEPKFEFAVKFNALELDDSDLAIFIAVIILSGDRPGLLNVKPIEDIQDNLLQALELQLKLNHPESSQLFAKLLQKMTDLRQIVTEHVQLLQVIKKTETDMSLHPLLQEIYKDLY
In short: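 MCF-7 cells transfected with a pPPRE3tk-luc reporter are exposed to compound (10μM) for 24 h. Luciferase activity is normalized to β-Gal activity and expressed as fold induction over a solvent control set to 1. Three independent experiments are run, each with duplicate transfections. Values are mean ± s.e.m.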

Rattus norvegicus [2] = species on record: Rattus norvegicus; test: Ratio of test compound IC50 to losartan IC50 for bocking activity at AT1 receptor in rat aortic vascular smooth muscle cells assessed as inhibition of angiotensin-2-induced calcium flux
In short: (§1)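 Rat aortic smooth muscle cells. Angiotensin II-mediated intracellular calcium release is followed by fluorescence. A first screen is run at a single concentration. Compounds that pass are retested at various concentrations to derive IC50, with losartan tested in each experiment. Values are expressed as the ratio of the compound's IC50 to losartan's IC50.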

Rattus norvegicus [3] = species on record: Rattus norvegicus; test: Blocking activity at AT1 receptor in rat aortic vascular smooth muscle cells assessed as inhibition of angiotensin-2-induced calcium flux at 10 uM preincubated for 20 mins followed by angiotensin-2 addition by Fura-2-AM dye based scanning fluorometric method relative to control; in short: as §1
Rattus norvegicus [4] = test: Antihypertensive activity in angiotensin 2-induced Wistar rat hypertensive model assessed as reduction in angiotensin 2-induced mean arterial pressure at 6 x 10^-5mol/kg, iv; type: functional, organism-based
In short: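 Adult male Wistar rats; angiotensin II given as i.v. bolus at 10-10 mol/kg, with no pretreatment or after i.v. pretreatment at 6.10−5 mol/kg. Read-out is the change in mean arterial pressure in mm Hg, reported as mean ± sem.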

Activity [1]	Ratio IC50 (Rattus norvegicus [2])	inhibition (Rattus norvegicus [3])	Compound	Activity (Rattus norvegicus [4])
inactive	0.4	> 50%	CCCCc1nc(Cl)c(CCCOc2ccc(CC3SC(=O)NC3=O)cc2)n1Cc1ccc(-c2ccccc2-c2nn[nH]n2)cc1 (configuration not stated)	–
Active	–	inactive	CCCCc1c(COc2ccc(CC3SC(=O)NC3=O)cc2)nnn1Cc1ccc(-c2ccccc2C(=O)O)cc1 (configuration not stated)	–
inactive	1.1	> 50%	CCCCc1ncc(CCCOc2ccc(CC3SC(=O)NC3=O)cc2)n1Cc1ccc(-c2ccccc2-c2nn[nH]n2)cc1 (configuration not stated)	–
inactive	3.4	> 50%	O=C1NC(=O)C(Cc2ccc(OCc3cn(Cc4ccc(-c5ccccc5C(=O)O)cc4)cn3)cc2)S1 (configuration not stated)	–
inactive	–	inactive	O=C1NC(=O)C(Cc2ccc(OCCc3cn(Cc4ccc(-c5ccccc5C(=O)O)cc4)nn3)cc2)S1 (configuration not stated)	–
Active	5	> 50%	CCCCc1nc(COc2ccc(CC3SC(=O)NC3=O)cc2)cn1Cc1ccc(-c2ccccc2C(=O)O)cc1 (configuration not stated)	–
Active	–	–	CC(C)(C)OC(=O)c1ccccc1-c1ccc(Cn2cc(CCOc3ccc(CC4SC(=O)NC4=O)cc3)nn2)cc1 (configuration not stated)	–
Active	–	–	CC(C)(C)OC(=O)c1ccccc1-c1ccc(Cn2cc(COc3ccc(CC4SC(=O)NC4=O)cc3)nn2)cc1 (configuration not stated)	–
Active	16.2	> 50%	CCCCc1nc(CCCOc2ccc(CC3SC(=O)NC3=O)cc2)cn1Cc1ccc(-c2ccccc2C(=O)O)cc1 (configuration not stated)	–
inactive	–	inactive	O=C1NC(=O)C(Cc2ccc(OCc3cn(Cc4ccc(-c5ccccc5C(=O)O)cc4)nn3)cc2)S1 (configuration not stated)	–

More lines, now with the values behind:

Compound	Activity [1]	Ratio IC50 (Rattus norvegicus [2])	inhibition (Rattus norvegicus [3])	Activity (Rattus norvegicus [4])
CCCCc1nc(Cl)c(CO)n1Cc1ccc(-c2ccccc2-c2nnn[nH]2)cc1	inactive	–	78%	Active
CCCc1nc2c(C)cc(-c3nc4ccccc4n3C)cc2n1Cc1ccc(-c2ccccc2C(=O)O)cc1	Active	–	–	–
CCCCc1nc(Cl)c(COc2ccc(CC3SC(=O)NC3=O)cc2)n1Cc1ccc(-c2ccccc2-c2nn[nH]n2)cc1 (configuration not stated)	inactive	6.3	> 50%	Active
CCCCCS(=O)(=O)NC(=O)/C=C/c1c(Cl)nc(CCCC)n1Cc1ccc(-c2ccccc2-c2nn[nH]n2)cc1	Active	11.1	> 50%	–
Cc1c(C)c2c(c(C)c1OCc1ccc(-c3ccccc3C(=O)O)cc1)CCC(C)(COc1ccc(/C=C3\SC(=O)NC3=O)cc1)O2 (configuration not stated)	Active	–	–	–
Cc1c(C)c2c(c(C)c1OCc1ccc(-c3ccccc3C(=O)OC(C)(C)C)cc1)CCC(C)(COc1ccc(/C=C3\SC(=O)NC3=O)cc1)O2 (configuration not stated)	Active	–	–	–
CCCCc1nc(Cl)c(COc2ccc(/C=C3\SC(=O)NC3=O)cc2)n1Cc1ccc(-c2ccccc2-c2nn[nH]n2)cc1	inactive	–	< 50%	–
COC(=O)c1ccccc1N[C@@H](Cc1ccc(OCC2(C)CCc3c(C)c(O)c(C)c(C)c3O2)cc1)C(=O)O (some centres not stated)	Active	–	–	–
CCCCc1nc(Cl)c(/C=C/C(=O)Oc2ccc(CC3SC(=O)NC3=O)cc2)n1Cc1ccc(-c2ccccc2-c2nn[nH]n2)cc1 (configuration not stated)	Active	3.2	> 50%	–
COC(=O)c1ccccc1N[C@@H](Cc1ccc(OCC2(C)CCc3c(C)c(OCc4ccc(-c5ccccc5C(=O)O)cc4)c(C)c(C)c3O2)cc1)C(=O)O (some centres not stated)	Active	–	inactive	–
Cc1c(C)c2c(c(C)c1OCc1ccc(-c3ccccc3C(=O)O)cc1)CCC(C)(COc1ccc(CC3SC(=O)NC3=O)cc1)O2 (configuration not stated)	Active	–	inactive	–
CCCCc1nc(Cl)c(/C=C/C(=O)Oc2ccc(C[C@H](Nc3ccccc3C(=O)OC)C(=O)O)cc2)n1Cc1ccc(-c2ccccc2-c2nn[nH]n2)cc1	Active	3.8	> 50%	–
CCCCCCCCCCCCOCc1c(Cl)nc(CCCC)n1Cc1ccc(-c2ccccc2-c2nn[nH]n2)cc1	Active	43.2	> 50%	–
